Reference: ChEMBL document CHEMBL1158358, “Synthesis, antimicrobial and cytotoxic activities of some 5-arylidene-4-thioxo-thiazolidine-2-ones” (Eur J Med Chem, 2009)
Values after ≈ are worked out from the molar mass of the structure shown.

Legend:
Type in all cases: functional
HEp-2 [1] = assay: Cytotoxicity against human Hep2 cells at 2.5 ug/mL after 72 hrs by MTT assay; details: HEp-2, 72 h, read-out: GI
How it was run: (§1)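 MTT antiproliferative assay. Cells were diluted to 10⁵ cells/mL in 96-well plates and preincubated for 24 h at 37 °C in humid 5% CO₂. Compounds or vincristine (reference) were then added. Formazan was dissolved and OD read at 540 nm, compared with medium-only control cells. Run in triplicate.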

Bacillus subtilis [2] = assay: Antimicrobial activity against Bacillus subtilis UFPEDA 16 at 300 ug/disk after 24 hrs by disk diffusion method; details: UFPEDA 16, 24 h, read-out: IZ
How it was run: (§2)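 Preliminary screen by disk diffusion. Paper disks (6 mm) holding 300 µg of compound were placed on agar plates inoculated with a standardized microbial suspension. DMSO-only disks served as negative controls. A mean inhibition zone below 7 mm was scored as no sensitivity. Values are means, n = 3.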

Enterococcus faecalis [3] = assay: Antimicrobial activity against multidrug-resistant Enterococcus faecalis H.C. 24962 isolate after 20 hrs by twofold serial dilution technique; details: H.C. 24962, 20 h
How it was run: (§3)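 Twofold serial dilution MIC in agar plates against Gram-positive strains and multidrug-resistant clinical isolates. Inoculum applied was 10⁵ CFU/plate. Plates with culture medium plus DMSO served as negative control. MIC was read after incubation at 35 °C for 20 h.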

Staphylococcus aureus [4] = assay: Antimicrobial activity against Staphylococcus aureus UFPEDA 01 after 20 hrs by twofold serial dilution technique; details: UFPEDA 01, 20 h; how it was run: as §3
Bacillus subtilis [5] = assay: Antimicrobial activity against Bacillus subtilis UFPEDA 16 after 20 hrs by twofold serial dilution technique; details: UFPEDA 16, 20 h
How it was run: (§4)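 MIC was determined by twofold serial dilution. Bacteria were tested in plates at 10⁵ CFU/plate and read after 20 h. C. albicans was tested in tubes at 10³ CFU/tube and read after 48 h. All incubations were at 35 °C. Medium plus DMSO served as the negative control.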

NCI-H292 [6] = assay: Cytotoxicity against human NCI-H292 cells at 10 ug/mL after 72 hrs by MTT assay; details: NCI-H292, 72 h, read-out: GI; how it was run: as §1
Staphylococcus [7] = assay: Antimicrobial activity against coagulase-negative Staphylococcus H.A.M. 338 isolate after 20 hrs by twofold serial dilution technique; details: H.A.M. 338, 20 h; how it was run: as §4
NCI-H292 [8] = assay: Cytotoxicity against human NCI-H292 cells at 1.25 ug/mL after 72 hrs by MTT assay; details: NCI-H292, 72 h, read-out: GI; how it was run: as §1
Escherichia coli = assay: Antimicrobial activity against Escherichia coli UFPEDA 224 at 300 ug/disk after 24 hrs by disk diffusion method; details: UFPEDA 224, 24 h, read-out: IZ; how it was run: as §2
Candida albicans [9] = assay: Antimicrobial activity against Candida albicans UFPEDA 1007 at 300 ug/disk after 48 hrs by disk diffusion method; details: UFPEDA 1007, 48 h, read-out: IZ; how it was run: as §2
Micrococcus luteus [10] = assay: Antimicrobial activity against Micrococcus luteus UFPEDA 06 after 20 hrs by twofold serial dilution technique; details: UFPEDA 06, 20 h; how it was run: as §4
Candida albicans [11] = assay: Antimicrobial activity against Candida albicans UFPEDA 1007 after 48 hrs by twofold serial dilution technique; details: UFPEDA 1007, 48 h; how it was run: as §4
[12] = system: Mycolicibacterium smegmatis; assay: Antimicrobial activity against Mycobacterium smegmatis UFPEDA 71 after 20 hrs by twofold serial dilution technique; details: UFPEDA 71, 20 h; how it was run: as §4
Pseudomonas aeruginosa = assay: Antimicrobial activity against Pseudomonas aeruginosa UFPEDA 39 at 300 ug/disk after 24 hrs by disk diffusion method; details: UFPEDA 39, 24 h, read-out: IZ; how it was run: as §2
HEp-2 [13] = assay: Cytotoxicity against human Hep2 cells at 5 ug/mL after 72 hrs by MTT assay; details: HEp-2, 72 h, read-out: GI; how it was run: as §1
Enterococcus faecalis [14] = assay: Antimicrobial activity against Enterococcus faecalis UFPEDA 138 at 300 ug/disk after 24 hrs by disk diffusion method; details: UFPEDA 138, 24 h, read-out: IZ; how it was run: as §2
HEp-2 [15] = assay: Cytotoxicity against human Hep2 cells at 10 ug/mL after 72 hrs by MTT assay; details: HEp-2, 72 h, read-out: GI; how it was run: as §1
[16] = system: Mycolicibacterium smegmatis; assay: Antimicrobial activity against Mycobacterium smegmatis UFPEDA 71 at 300 ug/disk after 24 hrs by disk diffusion method; details: UFPEDA 71, 24 h, read-out: IZ; how it was run: as §2
Serratia marcescens = assay: Antimicrobial activity against Serratia marcescens UFPEDA 398 at 300 ug/disk after 24 hrs by disk diffusion method; details: UFPEDA 398, 24 h, read-out: IZ; how it was run: as §2
Enterococcus faecalis [17] = assay: Antimicrobial activity against multidrug-resistant Enterococcus faecalis H.C. 24708 isolate after 20 hrs by twofold serial dilution technique; details: H.C. 24708, 20 h; how it was run: as §3
Staphylococcus aureus [18] = assay: Antimicrobial activity against multidrug-resistant Staphylococcus aureus H.C. 20794 isolate after 20 hrs by twofold serial dilution technique; details: H.C. 20794, 20 h; how it was run: as §3
Micrococcus luteus [19] = assay: Antimicrobial activity against Micrococcus luteus UFPEDA 06 at 300 ug/disk after 24 hrs by disk diffusion method; details: UFPEDA 06, 24 h, read-out: IZ; how it was run: as §2
Staphylococcus aureus [20] = assay: Antimicrobial activity against multidrug-resistant Staphylococcus aureus H.C. 21141 isolate after 20 hrs by twofold serial dilution technique; details: H.C. 21141, 20 h; how it was run: as §3
Staphylococcus aureus [21] = assay: Antimicrobial activity against multidrug-resistant Staphylococcus aureus H.C. 20981 isolate after 20 hrs by twofold serial dilution technique; details: H.C. 20981, 20 h; how it was run: as §3
Staphylococcus aureus [22] = assay: Antimicrobial activity against Staphylococcus aureus UFPEDA 01 at 300 ug/disk after 24 hrs by disk diffusion method; details: UFPEDA 01, 24 h, read-out: IZ; how it was run: as §2
Enterococcus faecalis [23] = assay: Antimicrobial activity against Enterococcus faecalis UFPEDA 138 after 20 hrs by twofold serial dilution technique; details: UFPEDA 138, 20 h; how it was run: as §4
Enterococcus faecalis [24] = assay: Antimicrobial activity against multidrug-resistant Enterococcus faecalis H.C. 21944 isolate after 20 hrs by twofold serial dilution technique; details: H.C. 21944, 20 h; how it was run: as §3
HEp-2 [25] = assay: Cytotoxicity against human Hep2 cells at 1.25 ug/mL after 72 hrs by MTT assay; details: HEp-2, 72 h, read-out: GI; how it was run: as §1
Staphylococcus aureus [26] = assay: Antimicrobial activity against multidrug-resistant Staphylococcus aureus H.C. 20489 isolate after 20 hrs by twofold serial dilution technique; details: H.C. 20489, 20 h; how it was run: as §3
NCI-H292 [27] = assay: Cytotoxicity against human NCI-H292 cells at 5 ug/mL after 72 hrs by MTT assay; details: NCI-H292, 72 h, read-out: GI; how it was run: as §1
Staphylococcus [28] = assay: Antimicrobial activity against coagulase-negative Staphylococcus H.A.M. 278 isolate after 20 hrs by twofold serial dilution technique; details: H.A.M. 278, 20 h; how it was run: as §4
Staphylococcus aureus [29] = assay: Antimicrobial activity against multidrug-resistant Staphylococcus aureus H.C. 20905 isolate after 20 hrs by twofold serial dilution technique; details: H.C. 20905, 20 h; how it was run: as §3
NCI-H292 [30] = assay: Cytotoxicity against human NCI-H292 cells at 2.5 ug/mL after 72 hrs by MTT assay; details: NCI-H292, 72 h, read-out: GI; how it was run: as §1
Enterococcus faecalis [31] = assay: Antimicrobial activity against multidrug-resistant Enterococcus faecalis H.C. 21752 isolate after 20 hrs by twofold serial dilution technique; details: H.C. 21752, 20 h; how it was run: as §3
Staphylococcus aureus [32] = assay: Antimicrobial activity against multidrug-resistant Staphylococcus aureus H.C. 21036 isolate after 20 hrs by twofold serial dilution technique; details: H.C. 21036, 20 h; how it was run: as §3

With O=C1NC(=S)/C(=C/c2ccccc2Br)S1 the inhibition of growth at 2.5 µg/mL (HEp-2 [1]) was 10.3%, the zone of inhibition at 300 µg/disc (Bacillus subtilis [2]) was 19 mm and the MIC (Enterococcus faecalis [3]) was 16 µg/mL (≈ 53.3 µM). It also gave an MIC (Staphylococcus aureus [4]) of 4 µg/mL (≈ 13.3 µM), an MIC (Bacillus subtilis [5]) of 8 µg/mL (≈ 26.6 µM) and an inhibition of growth at 10 µg/mL (NCI-H292 [6]) of 36.9%. It also gave an MIC (Staphylococcus [7]) of 16 µg/mL (≈ 53.3 µM), an inhibition of growth at 1.25 µg/mL (NCI-H292 [8]) of 13.3% and a zone of inhibition at 300 µg/disc (Escherichia coli) of less than 7 mm. It also gave a zone of inhibition at 300 µg/disc (Candida albicans [9]) of 13 mm, an MIC (Micrococcus luteus [10]) of 16 µg/mL (≈ 53.3 µM) and an MIC (Candida albicans [11]) of 32 µg/mL (≈ 107 µM). The MIC [12] was 32 µg/mL (≈ 107 µM), the zone of inhibition at 300 µg/disc (Pseudomonas aeruginosa) was less than 7 mm and the inhibition of growth at 5 µg/mL (HEp-2 [13]) was 16.2%. The zone of inhibition at 300 µg/disc (Enterococcus faecalis [14]) was 19 mm, the inhibition of growth at 10 µg/mL (HEp-2 [15]) was 21.2% and the zone of inhibition at 300 µg/disc [16] was 21 mm. It also gave a zone of inhibition at 300 µg/disc (Serratia marcescens) of less than 7 mm, an MIC (Enterococcus faecalis [17]) of 16 µg/mL (≈ 53.3 µM) and an MIC (Staphylococcus aureus [18]) of 4 µg/mL (≈ 13.3 µM). For the same compound, the zone of inhibition at 300 µg/disc (Micrococcus luteus [19]) was 18 mm, the MIC (Staphylococcus aureus [20]) was 16 µg/mL (≈ 53.3 µM) and the MIC (Staphylococcus aureus [21]) was 4 µg/mL (≈ 13.3 µM). It also gave a zone of inhibition at 300 µg/disc (Staphylococcus aureus [22]) of 25 mm, an MIC (Enterococcus faecalis [23]) of 32 µg/mL (≈ 107 µM) and an MIC (Enterococcus faecalis [24]) of 16 µg/mL (≈ 53.3 µM). It also gave an inhibition of growth at 1.25 µg/mL (HEp-2 [25]) of 3.14%, an MIC (Staphylococcus aureus [26]) of 4 µg/mL (≈ 13.3 µM) and an inhibition of growth at 5 µg/mL (NCI-H292 [27]) of 22.9%. The MIC (Staphylococcus [28]) was 2 µg/mL (≈ 6.66 µM), the MIC (Staphylococcus aureus [29]) was 4 µg/mL (≈ 13.3 µM) and the inhibition of growth at 2.5 µg/mL (NCI-H292 [30]) was 16.2%. The MIC (Enterococcus faecalis [31]) was 8 µg/mL (≈ 26.6 µM) and the MIC (Staphylococcus aureus [32]) was 4 µg/mL (≈ 13.3 µM).
O=C1NC(=S)CS1 gave a zone of inhibition at 300 µg/disc (Bacillus subtilis [2]) of 21 mm, an MIC (Enterococcus faecalis [3]) of 32 µg/mL (≈ 240 µM) and an MIC (Staphylococcus aureus [4]) of 8 µg/mL (≈ 60.1 µM). It also gave an MIC (Bacillus subtilis [5]) of 4 µg/mL (≈ 30 µM), an MIC (Staphylococcus [7]) of 64 µg/mL (≈ 480 µM) and a zone of inhibition at 300 µg/disc (Escherichia coli) of less than 7 mm. It also gave a zone of inhibition at 300 µg/disc (Candida albicans [9]) of 19 mm, an MIC (Micrococcus luteus [10]) of 4 µg/mL (≈ 30 µM) and an MIC (Candida albicans [11]) of 8 µg/mL (≈ 60.1 µM). It also gave an MIC [12] of 32 µg/mL (≈ 240 µM), a zone of inhibition at 300 µg/disc (Pseudomonas aeruginosa) of less than 7 mm and a zone of inhibition at 300 µg/disc (Enterococcus faecalis [14]) of 22 mm. It also gave a zone of inhibition at 300 µg/disc [16] of 18 mm, a zone of inhibition at 300 µg/disc (Serratia marcescens) of less than 7 mm and an MIC (Enterococcus faecalis [17]) of 32 µg/mL (≈ 240 µM). For the same compound, the MIC (Staphylococcus aureus [18]) was 32 µg/mL (≈ 240 µM), the zone of inhibition at 300 µg/disc (Micrococcus luteus [19]) was 26 mm and the MIC (Staphylococcus aureus [20]) was 32 µg/mL (≈ 240 µM). For the same compound, the MIC (Staphylococcus aureus [21]) was 32 µg/mL (≈ 240 µM), the zone of inhibition at 300 µg/disc (Staphylococcus aureus [22]) was 19 mm and the MIC (Enterococcus faecalis [23]) was 64 µg/mL (≈ 480 µM). The MIC (Enterococcus faecalis [24]) was 32 µg/mL (≈ 240 µM), the MIC (Staphylococcus aureus [26]) was 64 µg/mL (≈ 480 µM) and the MIC (Staphylococcus [28]) was 64 µg/mL (≈ 480 µM). The MIC (Staphylococcus aureus [29]) was 32 µg/mL (≈ 240 µM), the MIC (Enterococcus faecalis [31]) was 32 µg/mL (≈ 240 µM) and the MIC (Staphylococcus aureus [32]) was 32 µg/mL (≈ 240 µM).
